# The source made the active and inactive calls. No cut-off for these calls is given here. Peptide text beside a SMILES is read from it. * marks the point of attachment. βNA = c1ccc2cc(N*)ccc2c1
# How the values were obtained:
# Klebsiella aerogenes [1] = assay: Chemosensitization of wild type Enterobacter aerogenes ATCC 13048 assessed as decrease in sparfloxacin MIC at 63 uM relative to control; format: functional, organism-based
# Procedure, shortened: (§1)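 About 10^6 cells were put into 1 mL Mueller-Hinton broth with twofold serial dilutions of the antibiotic (CLSI). A fixed sub-inhibitory compound concentration was added, set without antibiotic, usually ≤1/4 MIC. Controls ran without inhibitor. Plates were read after 18 h at 37 °C. MICs are the means of three independent determinations. Activity gain = MIC without compound / MIC with compound.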
# Klebsiella aerogenes [2] = assay: Chemosensitization of Enterobacter aerogenes CM-64 overexpressing AcrAB-TolC assessed as decrease in nalidixic acid MIC at 63 uM relative to control; format: functional; procedure, shortened: as §1
# Klebsiella aerogenes [3] = assay: Chemosensitization of Enterobacter aerogenes CM-64 overexpressing AcrAB-TolC assessed as decrease in sparfloxacin MIC at 63 uM relative to control; format: functional; procedure, shortened: as §1
# Klebsiella aerogenes [4] = assay: Antibacterial activity against Enterobacter aerogenes CM-64 overexpressing AcrAB-TolC assessed as growth inhibition after 18 hrs by CLSI broth dilution method; format: functional; conditions: CM-64, 18 h
# Procedure, shortened: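 Intrinsic MIC of each compound with no antibiotic added. About 10^6 cells were inoculated into 1 mL Mueller-Hinton broth with twofold serial dilutions, following CLSI guidelines. Plates were read after 18 h at 37 °C, in triplicate. MIC is the mean of three independent determinations.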
# Klebsiella aerogenes [5] = assay: Chemosensitization of wild type Enterobacter aerogenes ATCC 13048 assessed as decrease in nalidixic acid MIC at 63 uM relative to control; format: functional
# Procedure, shortened: (§2)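 Antibiotic MIC by CLSI broth dilution: about 10^6 cells in 1 mL Mueller-Hinton broth with twofold antibiotic dilutions, 18 h at 37 °C, in triplicate. Compound held at a fixed sub-inhibitory level (≤MIC/4) set without antibiotic. Controls ran without inhibitor and without antibiotic. PAβN 50 µM served as reference. Activity gain = MIC without compound / MIC with compound. MICs are the mean of three determinations.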
# Klebsiella aerogenes [6] = assay: Antibacterial activity against wild type Enterobacter aerogenes ATCC 13048 assessed as growth inhibition after 18 hrs by CLSI broth dilution method; format: functional; conditions: ATCC 13048, 18 h
# Procedure, shortened: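 Broth dilution per CLSI in Mueller-Hinton broth, about 10^6 cells per 1 mL, read after 18 h at 37 °C. The compound alone, with no antibiotic, against reference strain ATCC 13048. MIC is the mean of three independent determinations.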
# Klebsiella aerogenes [7] = assay: Chemosensitization of Enterobacter aerogenes CM-64 overexpressing AcrAB-TolC assessed as decrease in chloramphenicol MIC at 63 uM relative to control; format: functional; procedure, shortened: as §1
# Klebsiella aerogenes [8] = assay: Chemosensitization of wild type Enterobacter aerogenes ATCC 13048 assessed as decrease in chloramphenicol MIC at 200 uM relative to control; format: functional, organism-based; procedure, shortened: as §2
# Klebsiella aerogenes [9] = assay: Chemosensitization of Enterobacter aerogenes CM-64 overexpressing AcrAB-TolC assessed as decrease in sparfloxacin MIC at 200 uM relative to control; format: functional; procedure, shortened: as §1
# Klebsiella aerogenes [10] = assay: Chemosensitization of Enterobacter aerogenes CM-64 overexpressing AcrAB-TolC assessed as decrease in nalidixic acid MIC at 100 uM relative to control
# Klebsiella aerogenes [11] = assay: Chemosensitization of Enterobacter aerogenes CM-64 overexpressing AcrAB-TolC assessed as decrease in nalidixic acid MIC at 100 uM relative to control; format: functional, organism-based; procedure, shortened: as §1
# Klebsiella aerogenes [12] = assay: Chemosensitization of wild type Enterobacter aerogenes ATCC 13048 assessed as decrease in nalidixic acid MIC at 100 uM relative to control; format: functional; procedure, shortened: as §1
# Klebsiella aerogenes [13] = assay: Chemosensitization of Enterobacter aerogenes CM-64 overexpressing AcrAB-TolC assessed as decrease in sparfloxacin MIC at 100 uM relative to control; format: functional, organism-based; procedure, shortened: as §1
# Klebsiella aerogenes [14] = assay: Chemosensitization of wild type Enterobacter aerogenes ATCC 13048 assessed as decrease in nalidixic acid MIC at 200 uM relative to control; format: functional; procedure, shortened: as §1
# Klebsiella aerogenes [15] = assay: Chemosensitization of Enterobacter aerogenes CM-64 overexpressing AcrAB-TolC assessed as decrease in nalidixic acid MIC at 200 uM relative to control; format: functional; procedure, shortened: as §1
# Klebsiella aerogenes [16] = assay: Chemosensitization of wild type Enterobacter aerogenes ATCC 13048 assessed as decrease in chloramphenicol MIC at 63 uM relative to control; format: functional, organism-based; procedure, shortened: as §2
# Klebsiella aerogenes [17] = assay: Chemosensitization of Enterobacter aerogenes CM-64 overexpressing AcrAB-TolC assessed as decrease in chloramphenicol MIC at 200 uM relative to control; format: functional; procedure, shortened: as §1
# Klebsiella aerogenes [18] = assay: Chemosensitization of wild type Enterobacter aerogenes ATCC 13048 assessed as decrease in […] at 50 uM relative to control; format: functional, organism-based
Structure (SMILES),fold change (FC) (Klebsiella aerogenes [3]),MIC (Klebsiella aerogenes [4]),MIC (Klebsiella aerogenes [6]),other results
COc1ccc(/C=C2\NC(=O)N(CC(O)CNC(C)C)C2=O)c(OC)c1 (centres undefined),4,250 µM,250 µM,Activity (Klebsiella aerogenes [1]): Active; fold change (FC) (Klebsiella aerogenes [2]): 4; fold change (FC) (Klebsiella aerogenes [5]): 2; fold change (FC) (Klebsiella aerogenes [7]): 4
CCOc1ccccc1N1CCN(CC(O)CN2C(=O)N/C(=C\c3ccc(Cl)cc3)C2=O)CC1 (centres undefined),–,1000 µM,500 µM,Activity (Klebsiella aerogenes [8]): Active; fold change (FC) (Klebsiella aerogenes [9]): 2; fold change (FC) (Klebsiella aerogenes [10]): 4
COc1ccc(/C=C2\NC(=O)N(CC(O)CN3CCN(c4ccccc4)CC3)C2=O)cc1OC (centres undefined),–,500 µM,500 µM,Activity (Klebsiella aerogenes [11]): Active; fold change (FC) (Klebsiella aerogenes [12]): 2; Activity (Klebsiella aerogenes [13]): inactive
CC(C)NCC(O)CN1C(=O)N/C(=C\c2ccc(Br)cc2)C1=O (centres undefined),–,> 1250 µM,> 1250 µM,–
COc1ccccc1N1CCN(CC(O)CN2C(=O)N/C(=C\c3ccccc3)C2=O)CC1 (centres undefined),–,1000 µM,500 µM,fold change (FC) (Klebsiella aerogenes [14]): 2; Activity (Klebsiella aerogenes [9]): inactive; Activity (Klebsiella aerogenes [15]): Active
COc1ccc(/C=C2\NC(=O)N(CC(O)CNCCCN3CCN(C)CC3)C2=O)cc1.Cl (centres undefined),–,> 2000 µM,> 2000 µM,Activity (Klebsiella aerogenes [1]): Active; Activity (Klebsiella aerogenes [16]): Active; Activity (Klebsiella aerogenes [3]): inactive; fold change (FC) (Klebsiella aerogenes [5]): 2
COc1ccc(/C=C2\NC(=O)N(CC(O)CN3CCN(CCO)CC3)C2=O)c(OC)c1 (centres undefined),2,250 µM,125 µM,fold change (FC) (Klebsiella aerogenes [2]): 4; fold change (FC) (Klebsiella aerogenes [7]): 4
COc1ccc(/C=C2\NC(=O)N(CC(O)CN3CCN(c4ccccc4OC)CC3)C2=O)cc1OC (centres undefined),–,1000 µM,1000 µM,Activity (Klebsiella aerogenes [9]): inactive; fold change (FC) (Klebsiella aerogenes [17]): 2; Activity (Klebsiella aerogenes [15]): Active
COc1ccccc1N1CCN(CC(O)CN2C(=O)N/C(=C\c3ccc(Cl)cc3)C2=O)CC1 (centres undefined),–,1000 µM,500 µM,fold change (FC) (Klebsiella aerogenes [14]): 2; Activity (Klebsiella aerogenes [9]): inactive; fold change (FC) (Klebsiella aerogenes [10]): 4
C[C@@H]1CN(c2c(F)c(N)c3c(=O)c(C(=O)O)cn(C4CC4)c3c2F)C[C@H](C)N1 [SPARFLOXACIN],–,1 µM,0.06 µM,–
COc1ccc(/C=C2\NC(=O)N(CC(O)CN3CCNCC3)C2=O)cc1.Cl.Cl (centres undefined),2,> 2000 µM,> 2000 µM,–
N=C(N)NCCC[C@H](NC(=O)[C@@H](N)Cc1ccccc1)C(=O)Nc1ccc2ccccc2c1 [PABETAN] (H-Phe-Arg-βNA),–,5000 µM,5000 µM,Activity (Klebsiella aerogenes [18]): Active
CC(C)NCC(O)CN1C(=O)N/C(=C\c2ccc(Cl)cc2)C1=O (centres undefined),4,250 µM,250 µM,Activity (Klebsiella aerogenes [1]): Active; Activity (Klebsiella aerogenes [2]): Active; fold change (FC) (Klebsiella aerogenes [7]): 4
CCn1cc(C(=O)O)c(=O)c2ccc(C)nc21 [NALIDIXIC ACID],–,128 µM,8 µM,–
O=C1N/C(=C\c2ccc(Cl)cc2)C(=O)N1CC(O)CN1CCN(CCO)CC1 (centres undefined),–,250 µM,250 µM,Activity (Klebsiella aerogenes [1]): Active; fold change (FC) (Klebsiella aerogenes [2]): 4; Activity (Klebsiella aerogenes [3]): inactive
O=C(N[C@H](CO)[C@H](O)c1ccc([N+](=O)[O-])cc1)C(Cl)Cl [CHLORAMPHENICOL],–,256 µM,4 µM,–
O=C(CN1C(=O)N/C(=C\c2ccc(Br)cc2)C1=O)N1CCN(CCO)CC1,–,> 1250 µM,> 1250 µM,fold change (FC) (Klebsiella aerogenes [2]): 4
CCN(CC)c1ccc(/C=C2\NC(=O)N(CC(O)CN3CCN(CCO)CC3)C2=O)cc1 (centres undefined),4,250 µM,125 µM,fold change (FC) (Klebsiella aerogenes [2]): 4; fold change (FC) (Klebsiella aerogenes [5]): 2; fold change (FC) (Klebsiella aerogenes [7]): 4
COc1ccc(/C=C2\NC(=O)N(CC(O)CN3CCCCC3)C2=O)cc1 (centres undefined),–,> 2000 µM,> 2000 µM,–
O=C(CN1C(=O)N/C(=C\c2ccccc2)C1=O)N1CCN(CCO)CC1,2,250 µM,125 µM,fold change (FC) (Klebsiella aerogenes [2]): 4; fold change (FC) (Klebsiella aerogenes [7]): 2
COc1ccc(/C=C2\NC(=O)N(CC(O)CN3CCN(C(C)=O)CC3)C2=O)cc1 (centres undefined),–,> 2000 µM,> 2000 µM,Activity (Klebsiella aerogenes [2]): Active; Activity (Klebsiella aerogenes [3]): inactive
COc1ccc(/C=C2\NC(=O)N(CC(O)CN3CCN(C)CC3)C2=O)cc1.Cl (centres undefined),2,> 2000 µM,> 2000 µM,–
COc1ccc(/C=C2\NC(=O)N(CC(O)CN3CCOCC3)C2=O)cc1 (centres undefined),–,> 2000 µM,> 2000 µM,Activity (Klebsiella aerogenes [3]): inactive
